# Measurements reported in ChEMBL document CHEMBL5576109, “Hydantoin derivative dimers as broad-spectrum antimicrobial agents against ESKAPE pathogens with enhanced killing rate and stability” (RSC Med Chem, 2024).
# Columns and labels:
# Bacillus subtilis = experiment: Antibacterial activity against Bacillus subtilis ATCC 6633 assessed as reduction bacterial growth after 16 hrs by TECAN SPARK microplate reader analysis; type: functional
# Outline: (§1)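 Single colony grown overnight in 4 mL TSB at 37 °C, diluted 100-fold and grown to mid-log phase. Compounds 2-fold serially diluted in TSB and mixed 1:1 with bacteria in TSB (1 × 10^6 CFU/mL). Incubated 16 h at 37 °C, then A600 read. MIC taken as the lowest concentration giving complete growth inhibition.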
# Enterococcus faecalis = experiment: Antibacterial activity against Enterococcus faecalis ATCC 29212 assessed as reduction bacterial growth after 16 hrs by TECAN SPARK microplate reader analysis; type: functional; outline: as §1
# Klebsiella pneumoniae = experiment: Antibacterial activity against Klebsiella pneumoniae ATCC 10031 assessed as reduction bacterial growth after 16 hrs by TECAN SPARK microplate reader analysis; type: functional; outline: as §1
# Pseudomonas aeruginosa = experiment: Antibacterial activity against Pseudomonas aeruginosa CMCC 10104 assessed as reduction bacterial growth after 16 hrs by TECAN SPARK microplate reader analysis; type: functional; outline: as §1
# Staphylococcus aureus [1] = experiment: Antibacterial activity against Staphylococcus aureus ATCC 29213 assessed as reduction bacterial growth after 16 hrs by TECAN SPARK microplate reader analysis; type: functional; outline: as §1
# Acinetobacter baumannii = experiment: Antibacterial activity against Acinetobacter baumannii ATCC 19606 assessed as reduction bacterial growth after 16 hrs by TECAN SPARK microplate reader analysis; type: functional; outline: as §1
# Escherichia coli = experiment: Antibacterial activity against Escherichia coli ATCC 25922 assessed as reduction bacterial growth after 16 hrs by TECAN SPARK microplate reader analysis; type: functional; outline: as §1
# Staphylococcus aureus [2] = experiment: Antibacterial activity against methicillin-resistant Staphylococcus aureus ATCC 43300 assessed as reduction bacterial growth after 16 hrs by TECAN SPARK microplate reader analysis; type: functional
# Outline: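 Broth microdilution in TSB: single colony grown overnight at 37 °C, diluted 100-fold and grown to mid-log phase. 2-fold serial compound dilutions mixed 1:1 with bacteria at 1 × 10^6 CFU/mL, incubated 16 h at 37 °C, absorbance read at 600 nm. MIC taken as lowest concentration giving complete growth inhibition.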
# [3] = Hemolytic activity in mouse red blood cells assessed as hemolysis incubated for 1 hr by TECAN SPARK microplate reader analysis; type: toxicity, cell-based, Erythrocyte; conditions: red blood cells (erythrocytes)
# Outline: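 Mouse RBCs washed three times in 1× PBS by centrifugation (3500 rpm, 10 min) and made up as a 5% v/v suspension. Incubated with 2-fold serially diluted compound in PBS for 1 h at 37 °C, then centrifuged. Supernatant diluted in PBS and A540 read. % hemolysis calculated relative to 1% Triton X-100 (100%) and PBS (0%).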
Structure (SMILES),MIC (Bacillus subtilis),MIC (Enterococcus faecalis),MIC (Klebsiella pneumoniae),MIC (Pseudomonas aeruginosa),MIC (Staphylococcus aureus [1]),MIC (Acinetobacter baumannii),MIC (Escherichia coli),MIC (Staphylococcus aureus [2]),HC50 at 1 h [3]
CCCCCCN1C(=O)[C@H](CCCCN)N(Cc2ccc(-c3ccc(-c4ccc(CN5C(=O)N(CCCCCC)C(=O)[C@@H]5CCCCN)cc4)cc3)cc2)C1=O,3.91 mg/L,15.6 mg/L,62.5 mg/L,250 mg/L,7.81 mg/L,125 mg/L,62.5 mg/L,250 mg/L,–
CCCCCCCCCCCCN1C(=O)[C@H](CCCCN)N(Cc2ccc(-c3ccc(CN4C(=O)N(CCCCCCCCCCCC)C(=O)[C@@H]4CCCCN)cc3)cc2)C1=O,–,–,–,–,250 mg/L,–,250 mg/L,–,–
CCCCCCN1C(=O)[C@H](CCCCNC(=N)N)N(Cc2ccc3cc(CN4C(=O)N(CCCCCC)C(=O)[C@@H]4CCCCNC(=N)N)ccc3c2)C1=O,3.91 mg/L,3.91 mg/L,7.81 mg/L,15.6 mg/L,3.91 mg/L,31.2 mg/L,15.6 mg/L,15.6 mg/L,117 µg/mL
CN(C)[C@@H]1C(O)=C(C(N)=O)C(=O)[C@@]2(O)C(O)=C3C(=O)c4c(O)cccc4[C@@](C)(O)[C@H]3C[C@@H]12 [TETRACYCLINE],–,–,–,–,0.98 mg/L,–,7.81 mg/L,–,–
O=C(O)c1cn(C2CC2)c2cc(N3CCNCC3)c(F)cc2c1=O [CIPROFLOXACIN],–,–,–,–,0.39 mg/L,–,–,–,–
CN[C@H](CC(C)C)C(=O)N[C@H]1C(=O)N[C@@H](CC(N)=O)C(=O)N[C@H]2C(=O)N[C@H]3C(=O)N[C@H](C(=O)N[C@H](C(=O)O)c4cc(O)cc(O)c4-c4cc3ccc4O)[C@H](O)c3ccc(c(Cl)c3)Oc3cc2cc(c3O[C@@H]2O[C@H](CO)[C@@H](O)[C@H](O)[C@H]2O[C@H]2C[C@](C)(N)[C@H](O)[C@H](C)O2)Oc2ccc(cc2Cl)[C@H]1O [VANCOMYCIN],–,–,–,–,1.95 mg/L,–,125 mg/L,–,–
CCCCCCCN1C(=O)[C@H](CCCCN)N(Cc2ccc(-c3ccc(CN4C(=O)N(CCCCCCC)C(=O)[C@@H]4CCCCN)cc3)cc2)C1=O,3.91 mg/L,7.81 mg/L,7.81 mg/L,15.6 mg/L,3.91 mg/L,7.81 mg/L,7.81 mg/L,62.5 mg/L,156 µg/mL
CCCCCCN1C(=O)[C@H](CCCCN)N(Cc2ccc3cc(CN4C(=O)N(CCCCCC)C(=O)[C@@H]4CCCCN)ccc3c2)C1=O,7.81 mg/L,31.2 mg/L,1.95 mg/L,15.6 mg/L,3.91 mg/L,31.2 mg/L,15.6 mg/L,15.6 mg/L,59.9 µg/mL
CCCCCCN1C(=O)[C@H](CCCCN)N(Cc2ccc(CN3C(=O)N(CCCCCC)C(=O)[C@@H]3CCCCN)cc2)C1=O,3.91 mg/L,125 mg/L,62.5 mg/L,62.5 mg/L,31.2 mg/L,250 mg/L,250 mg/L,250 mg/L,–
CCCCCCN1C(=O)[C@H](CCCCN)N(Cc2ccc(/C=C/c3ccc(CN4C(=O)N(CCCCCC)C(=O)[C@@H]4CCCCN)cc3)cc2)C1=O,7.81 mg/L,7.81 mg/L,3.91 mg/L,15.6 mg/L,3.91 mg/L,15.6 mg/L,31.2 mg/L,31.2 mg/L,43.5 µg/mL
COc1cccc(OC)c1C(=O)N[C@@H]1C(=O)N2[C@@H]1SC(C)(C)[C@@H]2C(=O)O [METHICILLIN],–,–,–,–,–,–,–,250 mg/L,–
CCCCCN1C(=O)[C@H](CCCCN)N(Cc2ccc(-c3ccc(CN4C(=O)N(CCCCC)C(=O)[C@@H]4CCCCN)cc3)cc2)C1=O,7.81 mg/L,31.2 mg/L,62.5 mg/L,62.5 mg/L,7.81 mg/L,15.6 mg/L,7.81 mg/L,15.6 mg/L,135 µg/mL
CCCCCCN1C(=O)[C@H](CCCCN)N(Cc2ccc(CCc3ccc(CN4C(=O)N(CCCCCC)C(=O)[C@@H]4CCCCN)cc3)cc2)C1=O,7.81 mg/L,7.81 mg/L,3.91 mg/L,125 mg/L,1.95 mg/L,3.91 mg/L,3.91 mg/L,15.6 mg/L,20.9 µg/mL
CCCCCCN1C(=O)[C@H](CCCCN)N(Cc2cccc(CN3C(=O)N(CCCCCC)C(=O)[C@@H]3CCCCN)c2)C1=O,7.81 mg/L,62.5 mg/L,62.5 mg/L,31.2 mg/L,31.2 mg/L,125 mg/L,250 mg/L,250 mg/L,–
